By IC50 is commonly meant the concentration needed to halve the response being measured. A low value points to greater potency. A word on the inhibition: it is the relative decrease from the control value, in per cent.

Experimental findings from ChEMBL document CHEMBL4393672, “High affinity CXCR4 inhibitors generated by linking low affinity peptides” (Eur J Med Chem, 2019) are described below.

Calls of active or inactive are those of the source. No cut-off for these calls is given here. Residues, ends and D or L forms follow the SMILES beside them.

The target in series [1] is T1, C-X-C chemokine receptor type 4 (Homo sapiens, UniProt P61073). Put plainly: Competitive binding affinity to CXCR4 in human SupT1 cells incubated for 40 mins by 12G5 antibody based fluorescence analysis. Format: cell-based.
T1 sequence (P61073 whole entry): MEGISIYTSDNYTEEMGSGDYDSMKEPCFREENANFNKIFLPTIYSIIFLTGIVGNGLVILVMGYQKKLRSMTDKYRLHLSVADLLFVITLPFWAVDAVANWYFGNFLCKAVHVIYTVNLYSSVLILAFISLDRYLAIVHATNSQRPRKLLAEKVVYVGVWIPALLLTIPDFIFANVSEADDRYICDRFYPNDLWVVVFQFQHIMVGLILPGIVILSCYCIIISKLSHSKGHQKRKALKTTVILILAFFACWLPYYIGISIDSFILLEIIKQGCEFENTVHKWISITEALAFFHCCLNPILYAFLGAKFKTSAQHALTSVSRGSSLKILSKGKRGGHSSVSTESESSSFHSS
Series [2] addresses T1, C-X-C chemokine receptor type 4. Briefly: Competitive binding affinity to CXCR4 receptor (unknown origin) expressed in CHO cells incubated for 40 mins by 12G5 antibody based fluorescence analysis. Format: cell-based.
Series [3] deals with C-X-C chemokine receptor type 4 (Homo sapiens), P61073 [D262N]. Put plainly: Binding affinity to CXCR4 D262N mutant (unknown origin) expresssed in CHO cells at 200 nM incubated for 30 mins by 12G5 antibody based fluorescence analysis. Format: cell-based. The method, boiled down:
(§1)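 Wild-type or mutant CXCR4 cells (5×10⁵/well) incubated with single 200 nM concentration in FACS buffer (0.5% BSA, 0.05% azide in PBS) plus 12G5 anti-CD184 antibody, 30 min on ice; washed, FITC anti-mouse IgG 30 min on ice; fluorescence 485ex/528em; duplicates, ≥3 independent experiments, normalized as percent of control.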

Series [4] concerns Human immunodeficiency virus 1. Briefly: Antiviral activity against Human immunodeficiency virus 1 NL4-3 infected in human PBMC cells assessed as inhibition of extracellular p24 level preincubated with cells for 2 hrs followed by viral infection for 2 hrs and measured after 5 days by ELISA.
The subject of series [5] is C-X-C chemokine receptor type 4 (Homo sapiens), P61073 [Y45A]. Put plainly: Competitive binding affinity to CXCR4 Y45A mutant (unknown origin) expressed in CHO cells at 200 nM incubated for 30 mins by 12G5 antibody based fluorescence analysis. The series is classed as cell-based. The method, boiled down: as §1
The subject of series [6] is Human immunodeficiency virus 1. Briefly: Antiviral activity against Human immunodeficiency virus 1 NL4-3 infected in human PBMC cells assessed as reduction in intracellular p24 level at 100 nM preincubated with cells 2 hrs followed by viral infection and measured after 24 hrs by ELISA. Format: functional. The method, boiled down: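 PBMCs from healthy donors (2.5×10^6 cells/mL) were exposed to compound for 2 h, washed, and infected with HIV-1 NL4-3 at MOI 0.02 for 2 h at 37°C. Cells were washed, resuspended in complete medium and incubated 24 h. Cells were then lysed with protease inhibitor, and intracellular p24 was quantified by ELISA.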

Series [7] has as its system C-X-C chemokine receptor type 4 (Homo sapiens), P61073 [W195A]. Put plainly: Competitive binding affinity to CXCR4 W195A mutant (unknown origin) expresssed in CHO cells at 200 nM incubated for 30 mins by 12G5 antibody based fluorescence analysis. Format: cell-based. An outline of the steps: as §1
Series [8] has as its system C-X-C chemokine receptor type 4 (Homo sapiens), P61073 [W94A]. Briefly: Competitive binding affinity at CXCR4 W94A mutant (unknown origin) expressed in CHO cells at 200 nM incubated for 30 mins by 12G5 antibody based fluorescence analysis. Format: cell-based. The method, boiled down: as §1
In series [9] the test system is C-X-C chemokine receptor type 4 (Homo sapiens), P61073 [E288Q]. Put plainly: Binding affinity to CXCR4 E288Q mutant (unknown origin) expresssed in CHO cells at 200 nM incubated for 30 mins by 12G5 antibody based fluorescence analysis. The series is classed as cell-based. The method, boiled down:
as §1

For series [10], the system named is C-X-C chemokine receptor type 4 (Homo sapiens), P61073 [D97A]. Briefly: Binding affinity to CXCR4 D97A mutant (unknown origin) expresssed in CHO cells at 200 nM incubated for 30 mins by 12G5 antibody based fluorescence analysis. Format: cell-based. The method, boiled down:
as §1

Series [11] relates to C-X-C chemokine receptor type 4 (Homo sapiens), P61073 [Y116A]. Put plainly: Competitive binding affinity at CXCR4 Y116A mutant (unknown origin) expressed in CHO cells at 200 nM incubated for 30 mins by 12G5 antibody based fluorescence analysis. Format: cell-based. An outline of the steps: as §1
Sequence of C-X-C chemokine receptor type 4 (Homo sapiens), P61073 [Y116A] (P61073 whole entry Y116A): as the sequence (P61073 whole entry) above, with Y116A counted along it
Series [12] concerns the target T1, C-X-C chemokine receptor type 4. Put plainly: Antagonist activity at CXCR4 receptor in human SupT1 cells assessed as inhibition of SDF-1alpha-induced calcium release at 1 uM preincubated for 2 to 3 mins followed by SDF-1alpha addition by Fluo-4AM dye based fluorescence assay relative to control. The series is classed as functional, cell-based. The method, boiled down:
(§2)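 SupT1 cells loaded with Fluo-4AM (2 µM) plus probenecid (5 µM) for 30 min at 37°C in HBSS/20 mM HEPES, washed; 1×10⁶ cells/mL exposed to compound 2–3 min, then stimulated with 50 nM SDF-1α; fluorescence read at […]/510em.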

The target is the same in series [13]. Briefly: Inhibition of N-terminal flag-tagged CXCR4 (unknown origin) internalization expressed in CHO cells incubated for 45 mins and measured after 1 hr by FITC-labeled anti-flag antibody based fluorescence analysis.
Series [14] is described as follows: Stability of compound in water assessed as compound remaining at 1mM at 37 degC after 48 hrs by HPLC analysis relative to control. Format: physicochemical. Particulars: read-out: Stability.
For series [15], the target named is T1, C-X-C chemokine receptor type 4. Put plainly: Antagonist activity at CXCR4 receptor in human SupT1 cells assessed as inhibition of SDF-1alpha-induced calcium release preincubated for 2 to 3 mins followed by SDF-1alpha addition by Fluo-4AM dye based fluorescence assay. Format: functional, cell-based. An outline of the steps: as §2

Sequence of C-X-C chemokine receptor type 4 (Homo sapiens), P61073 [E288Q] (P61073 whole entry E288Q): as the sequence (P61073 whole entry) above, with E288Q counted along it
Sequence of C-X-C chemokine receptor type 4 (Homo sapiens), P61073 [D97A] (P61073 whole entry D97A): as the sequence (P61073 whole entry) above, with D97A counted along it
Sequence of C-X-C chemokine receptor type 4 (Homo sapiens), P61073 [Y45A] (P61073 whole entry Y45A): as the sequence (P61073 whole entry) above, with Y45A counted along it
Sequence of C-X-C chemokine receptor type 4 (Homo sapiens), P61073 [D262N] (P61073 whole entry D262N): as the sequence (P61073 whole entry) above, with D262N counted along it
Sequence of C-X-C chemokine receptor type 4 (Homo sapiens), P61073 [W94A] (P61073 whole entry W94A): as the sequence (P61073 whole entry) above, with W94A counted along it
Sequence of C-X-C chemokine receptor type 4 (Homo sapiens), P61073 [W195A] (P61073 whole entry W195A): as the sequence (P61073 whole entry) above, with W195A counted along it

On to `CC[C@H](C)[C@H](NC(=O)[C@H](CC(=O)O)NC(=O)CNC(=O)[C@H](CCCCN)NC(=O)[C@H](CCCNC(=N)N)NC(=O)[C@H](CCCCN)NC(=O)CCCCCN)C(=O)N[C@@H](CCCNC(=N)N)C(=O)N[C@@H](CCC(N)=O)C(=O)N[C@@H](C)C(=O)N[C@@H](Cc1cnc[nH]1)C(=O)N[C@@H](CS)C(N)=O` (HELM PEPTIDE1{[NCCCCCC(=O)[*:2]].K.R.K.G.D.I.R.Q.A.H.C.[am]}$$$$V2.0), for which the IC50 in series [1] and in [2] was > 50000 nM each time.

On to `CC(C)C[C@@H](N)C(=O)NCC(=O)N[C@H](C)C(=O)N[C@H](CO)C(=O)N[C@H](Cc1c[nH]c2ccccc12)C(=O)N[C@H](Cc1cnc[nH]1)C(=O)N[C@H](CCCNC(=N)N)C(=O)N1CCC[C@@H]1C(=O)N[C@H](CC(=O)O)C(=O)N[C@H](CCCCN)C(=O)N[C@H](CS)C(=O)N[C@H](CS)C(=O)N[C@H](CC(C)C)C(=O)NCC(=O)N[C@H](Cc1ccc(O)cc1)C(=O)N[C@H](CCC(N)=O)C(=O)N[C@H](CCCCN)C(=O)N[C@H](CCCNC(=N)N)C(=O)N1CCC[C@@H]1C(=O)N[C@H](CC(C)C)C(=O)N1CCC[C@@H]1C(=O)NCCCCCC(=O)N[C@@H](CCCCN)C(=O)NCC(=O)N[C@@H](CC(C)C)C(=O)N[C@@H](CC(C)C)C(=O)NCC(=O)N[C@@H](CC(C)C)C(=O)N[C@@H](CO)C(=O)N[C@@H](CCCCN)C(N)=O`, for which the IC50 in [1] came to 147 nM.

In series [1], `CC(C)C[C@@H](N)C(=O)NCC(=O)N[C@H](C)C(=O)N[C@H](CO)C(=O)N[C@H](Cc1c[nH]c2ccccc12)C(=O)N[C@H](Cc1cnc[nH]1)C(=O)N[C@H](CCCNC(=N)N)C(=O)N1CCC[C@@H]1C(=O)N[C@H](CC(=O)O)C(=O)N[C@H](CCCCN)C(=O)N[C@H](CS)C(=O)N[C@H](CS)C(=O)N[C@H](CC(C)C)C(=O)NCC(=O)N[C@H](Cc1ccc(O)cc1)C(=O)N[C@H](CCC(N)=O)C(=O)N[C@H](CCCCN)C(=O)N[C@H](CCCNC(=N)N)C(=O)N1CCC[C@@H]1C(=O)N[C@H](CC(C)C)C(=O)N1CCC[C@@H]1C(=O)NCCCCCC(=O)N[C@@H](CCCCN)C(=O)N[C@H](CCCCN)C(=O)N[C@H](CCCNC(=N)N)C(=O)N[C@H](Cc1ccccc1)C(=O)N[C@H](Cc1ccccc1)C(=O)N[C@H](CC(=O)O)C(=O)NCC(=O)N[C@H](CC(C)C)C(=O)N[C@H](CC(C)C)C(N)=O` came in with an IC50 of 193 nM.

Consider `CC(C)C[C@@H](N)C(=O)NCC(=O)N[C@H](C)C(=O)N[C@H](CO)C(=O)N[C@H](Cc1c[nH]c2ccccc12)C(=O)N[C@H](Cc1cnc[nH]1)C(=O)N[C@H](CCCNC(=N)N)C(=O)N1CCC[C@@H]1C(=O)N[C@H](CC(=O)O)C(=O)N[C@H](CCCCN)C(N)=O` (HELM PEPTIDE1{[dL].G.[dA].[dS].[dW].[dH].[dR].[dP].[dD].[dK].[am]}$$$$V2.0), for which the outcome in [3], in [7], in series [9] and in series [10] was inactive. The inhibition result in series [4] and in series [6] was “inactive” each time. Moreover, the result in series [5], in series [8] and in series [11] was Active.

Consider `CC[C@H](C)[C@H](NC(=O)[C@H](CC(=O)O)NC(=O)CNC(=O)[C@H](CCCCN)NC(=O)[C@H](CCCNC(=N)N)NC(=O)[C@H](CCCCN)NC(=O)CCCCCNC(=O)[C@@H](CCCNC(=N)N)NC(=O)[C@@H](CCCCN)NC(=O)[C@@H](CCCCN)NC(=O)[C@@H](CC(=O)O)NC(=O)[C@H]1CCCN1C(=O)[C@@H](CCCNC(=N)N)NC(=O)[C@@H](Cc1cnc[nH]1)NC(=O)[C@@H](Cc1c[nH]c2ccccc12)NC(=O)[C@@H](CO)NC(=O)[C@@H](C)NC(=O)CNC(=O)[C@H](N)CC(C)C)C(=O)N[C@@H](CCCNC(=N)N)C(=O)N[C@@H](CCC(N)=O)C(=O)N[C@@H](C)C(=O)N[C@@H](Cc1cnc[nH]1)C(=O)N[C@@H](CS)C(N)=O`, for which the figures for the inhibition in [12] and in [15] were 100% and “Dose-dependent effect”, respectively. Besides, the result in series [13] was inactive. Also, the remaining at 48 h, 1000 µM in series [14] came to 95%. The inhibition entry in [6] is “Active”.

With `c1cc(CN2CCCNCCNCCCNCC2)ccc1CN1CCCNCCNCCCNCC1`, in [6], the outcome was Active.
